M1 antagonist = M1 muscarinic receptor (rat) antagonism; P08482; 64,000 tested, 3.4% active; CHO-M1 cells, Fluo-4 calcium, ACh EC80 antagonist mode; active compounds read low; B-score at 10 µM; AID 628;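 active = calcium fluorescence response, raw or row-and-column corrected B-score, differing from the plate sample mean either way at a set confidence level, mostly lower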
Jurkat viability = reduces viability or proliferation of Jurkat cells. Jurkat E6.1 viability, ATP luminescence, 48 h. inhibition, % at 4 µM. 56,000 tested, 1.2% active;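 active = inhibition above the mean inhibition of all tested compounds plus 3 SD, cut at about 28% in these data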
HEK293 NFkB inh = lowers PMA/ionomycin-induced NF-kB signal in HEK293 cells; inhibition, % at 3 µM; HEK-293 NF-kB luciferase reporter, luminescence; 62,000 tested, 0.21% active;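 active = inhibition above the mean of all tested compounds plus 3 SD, cut at about 40% in these data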;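 note: 0% = stimulated DMSO wells and 100% = 10 µM reference inhibitor 5653914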
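Reagent: PMA plus ionomycin mix as NF-kB-activating stimulus. Assay system: NF-kB luciferase reporter HEK-293 cells. Technique: luminescence from luciferase substrate reagent. Incubation: 1 h compound pre-incubation, 16 h PMA/ionomycin at 37 °C. Benchmarks: DMSO only as uninhibited control, 10 µM reference inhibitor as full inhibition. Repeats: tested once.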
D1 mod = allosterically modulates the human D1 dopamine receptor; P21728; HEK293 D1, CRE-luciferase, dopamine EC30 potentiation; actives deviate in either direction; B-score at 10 µM; 58,000 tested, 5.9% active; AID 641;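 active = luminescence count or its row- and column-corrected plate score outside the 99.7% band of the plate's sample wells, on either side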
Target sequence (P21728 whole entry, looked up): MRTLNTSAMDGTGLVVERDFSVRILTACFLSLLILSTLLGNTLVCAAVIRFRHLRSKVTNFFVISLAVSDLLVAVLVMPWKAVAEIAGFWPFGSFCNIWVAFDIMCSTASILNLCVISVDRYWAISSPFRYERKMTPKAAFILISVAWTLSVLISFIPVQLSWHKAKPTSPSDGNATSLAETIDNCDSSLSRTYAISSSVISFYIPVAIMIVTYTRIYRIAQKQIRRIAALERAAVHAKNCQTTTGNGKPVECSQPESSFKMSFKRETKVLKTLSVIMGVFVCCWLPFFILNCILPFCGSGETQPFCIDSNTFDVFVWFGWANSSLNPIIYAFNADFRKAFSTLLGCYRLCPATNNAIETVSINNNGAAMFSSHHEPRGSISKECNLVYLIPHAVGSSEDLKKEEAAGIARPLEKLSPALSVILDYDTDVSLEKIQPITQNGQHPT
hDAT+cocaine = human DAT dopamine uptake with cocaine, either direction; Q01959; LLC-PK1 hDAT cells, [14C]-dopamine uptake with cocaine IC80; actives deviate in either direction; B-score at 10 µM; 110,000 tested, 1.3% active; AID 449768;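 active = Z score or B-score, a plate-position-corrected score, falls beyond the plate's 99.7% confidence bounds, in either direction; inactive = both scores lie inside the 99.7% bounds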;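 note: scored against the spread of the other compound wells on the same plate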
M1 agonist = M1 muscarinic receptor agonism | CHO-M1 cells, Fluo-4 calcium fluorescence, agonist mode; active compounds read high | B-score at 10 µM | 64,000 tested, 3% active | AID 626;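 active = fluorescence rise, raw or as B-score row- and column-corrected plate score, outside the 99.7% band of its plate's samples, either direction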
Active calls of the source: *; x = no result shown. This is a sample that favours compounds with a hit; in the whole collection about 7.6% have one here.

SMILES	M1 antagonist	Jurkat viability	HEK293 NFkB inh	D1 mod	hDAT+cocaine	M1 agonist
Cc1onc(-c2ccccc2)c1C(=O)Nc1nc2c(s1)CCCC2	0.41	8	-9	0.053	-0.05	-0.0084
COc1cc(OC)c(-c2nn3c(-c4ccco4)nnc3s2)cc1OC	-1.8	4	16	-1.3	0.069	4.4*
O=S(=O)(Nc1ccc(O)c(CN2CCCCC2)c1)c1ccccc1	-0.3	13	15	0.035	1.6*	0.19
CC1CCN(c2nc3ccc(C(=O)O)cc3s2)CC1	0.79	4	83*	x	-0.0093	-0.52
c1ccc2c(c1)nc(N1CCN(C3CCCCC3)CC1)c1nnnn12	-0.93	2	-3	0.34	-0.85	-0.49
O=C(NCC1CCCO1)c1onc(CSc2ccc(F)cc2)c1C(=O)O (stereo not drawn)	x	x	x	x	-0.23	x
CCOc1ccc(-c2nnc3n2N=C(c2ccc(OC)cc2)CS3)cc1	1	x	8	x	-0.12	-0.43
CCO[C@@H]1OC(C(=O)N2CCN(Cc3ccc4c(c3)OCO4)CC2)=C[C@H](c2csc3ccccc23)[C@H]1CCCO	x	x	x	x	0.89	x
Cc1cc(Oc2ccccc2)nc(-c2ccccc2O)n1	0.49	2	3	x	-0.061	0.6
NC(=O)c1ccsc1NC(=O)CSc1ccccc1F	0.58	8	-10	-3.5*	-0.84	-0.82
CC(C)CCn1c(SCCN2CCOCC2)nc2c1c(=O)[nH]c(=O)n2C	0.01	-3	25	2.2	0.93	-0.093
CCO[C@@H]1OC(C(=O)N2CCN(Cc3ccccc3)CC2)=C[C@H](C2CC2)[C@H]1CCCO	x	x	x	x	0.42	x
O=C(CSc1nnc2scc(-c3ccccc3)n12)Nc1nsc(-c2ccc(Cl)cc2)n1	-0.64	4	14	0.14	-0.24	-0.39
CC1CN(S(=O)(=O)c2cccc(C(=O)OCc3cc(=O)oc4cc(O)ccc34)c2)CC(C)O1 (stereo not drawn)	-0.57	18	13	-4.3*	-0.24	0.63
COc1ccc(NC(=O)CSC2=C(C#N)C(c3ccco3)C3=C(CCCC3=O)N2)c(OC)c1 (stereo not drawn)	0.65	x	x	-2.3	-2.7*	1
COCC(=O)Nc1nc2ccc(C)cc2s1	0.09	-1	-34	-5*	1.2	-0.12
Cc1ccc(C(=O)O)cc1S(=O)(=O)N1CCSCC1	1	-4	8	-0.38	-9.1*	0.74
Cc1cc(C)c2nc(NC(=O)c3cc(C)on3)sc2c1	x	x	x	x	0.023	x
COc1ccc(N2CCN(C(=O)c3cc4c(-c5cccc(OC)c5)nn(C)c4s3)CC2)cc1	0.24	9	5	1.2	2*	0.073
Cc1ccc2c(c1)C(N1CCCC1=O)CC(c1ccco1)N2 (stereo not drawn)	-0.02	7	-28	-4.4*	0.39	2.6*
Cc1nn(CC(=O)N2CCOCC2)c(=O)c2ccccc12	0.1	x	x	x	-1.4	-0.0064
O=[N+]([O-])c1cc(-c2csc(NC(CO)c3nc4ccccc4n3CCOCCO)n2)ccc1Cl (stereo not drawn)	x	x	x	x	1	x
CCC(=O)n1nc(-c2ccc(OC)cc2)nc1N	0.28	3	10	0.95	-9.5*	-0.35
Cc1ccc(-c2nc3ccc(NS(=O)(=O)c4ccccc4)cc3[nH]2)o1	x	x	x	x	0.82	x
CCN(CC)c1ccc(NC(=O)c2ccco2)cc1	0	-2	-30	-3*	0.099	-0.38
SMILES	M1 antagonist	Jurkat viability	HEK293 NFkB inh	D1 mod	hDAT+cocaine	M1 agonist
CCOC(=O)Cc1csc(NC(=O)c2c(-c3c(F)cccc3Cl)noc2C)n1	-0.57	-4	4	-0.7	4.3*	0.0083
COCCN1C(=O)c2oc3ccccc3c(=O)c2C1c1ccc(OC)c(OC)c1 (stereo not drawn)	0.028	-2	11	x	-0.86	-0.6
CCN1CCN(c2ccc(NC(=O)CCc3c(C)nc4c(-c5ccccc5)c(C)nn4c3C)cc2)CC1	x	x	x	x	2.5*	x
N#C/C(C(=O)Oc1ccccc1)=C1\C=Cc2ccccc2N1	x	x	x	x	1.2	x
CCOc1ccc(-c2nc(CSCC(=O)NCc3ccco3)c(C)o2)cc1	-0.054	1	83*	-1.7	0.74	0.63
CCc1ccc2nc(SCC(=O)N3CCCCC3)c(C#N)cc2c1	x	x	x	x	-0.061	x

Source: PubChem (several laboratories)
